{"data": "Experimental data from different studies", "P2RY14": "P2Y purinoceptor 14 (P2RY14, Homo sapiens, UniProt Q15391)", "ADRA1B": "Alpha-1B adrenergic receptor (ADRA1B, Homo sapiens, UniProt P35368)", "Nuclear receptor subfamily 4 group A member 2": "Nuclear receptor subfamily 4 group A member 2 (Homo sapiens, UniProt P43354)", "note": "Lines come from different studies, so protocols differ."}
{"Compound": "O=C(O)c1cc(-c2ccc(-n3nncc3CCOP(=O)(O)O)cc2)c2ccc(-c3ccc(C(F)(F)F)cc3)cc2c1", "target": "P2RY14", "observed": "ligand displacement in cells", "method": "flow cytometry", "measurement": "Ki", "value": "0.0913 µM"}
{"Compound": "Cc1cc(Oc2ncccc2CN2CCN(CCc3ccccc3)CC2)ccc1-c1c(C)c(=O)[nH]c(=O)n1C", "target": "ADRA1B", "observed": "ligand displacement", "method": "radioligand", "measurement": "Ki", "value": "1.66 µM"}
{"Compound": "O=C(O)c1cc(-c2ccc([C@H]3C[C@H]4C[C@@H]3CN4)cc2)c2ccc(-c3ccc(C(F)(F)F)cc3)cc2c1", "target": "P2RY14", "observed": "ligand displacement", "method": "flow cytometry", "measurement": "Ki", "value": "0.00181 µM"}
{"Compound": "Cc1cc(Oc2ncccc2CN2CCN(c3cccc(F)c3)CC2)ccc1-c1c(C)c(=O)[nH]c(=O)n1C", "target": "ADRA1B", "observed": "ligand displacement", "method": "radioligand", "measurement": "Ki", "value": "3.02 µM"}
{"Compound": "O=C(O)c1cc(-c2ccc(-c3c[nH]nn3)cc2)c2ccc(-c3ccc(C(F)(F)F)cc3)cc2c1", "target": "P2RY14", "observed": "ligand displacement in cells", "method": "flow cytometry", "measurement": "Ki", "value": "0.00215 µM"}
{"Compound": "COc1ccccc1N1CCN(Cc2cccnc2Oc2ccc(-c3c(C)c(=O)[nH]c(=O)n3C)c(C)c2)CC1", "target": "ADRA1B", "observed": "ligand displacement", "method": "radioligand", "measurement": "Ki", "value": "1.39 µM"}
{"Compound": "Cc1onc(-c2ccccc2)c1-c1ccc(S(N)(=O)=O)cc1", "target": "Nuclear receptor subfamily 4 group A member 2", "observed": "binding", "method": "ITC", "measurement": "Kd", "value": "1.2 µM"}
{"Compound": "Cc1cc(Oc2ncccc2CN2CCN(C(c3ccccc3)c3ccccc3)CC2)ccc1-c1c(C)c(=O)[nH]c(=O)n1C", "target": "ADRA1B", "observed": "ligand displacement", "method": "radioligand", "measurement": "Ki", "value": "0.721 µM"}
{"Compound": "O=c1c(O[C@@H]2O[C@H](CO)[C@H](O)[C@H](O)[C@H]2O)c(-c2ccc(O)c(O)c2)oc2cc(O)cc(O)c12", "target": "Sortase B (srtB, Staphylococcus aureus, UniProt Q2FZE3)", "observed": "binding", "method": "SPR", "measurement": "Kd", "value": "198 µM"}
{"Compound": "COc1cccc2c(Nc3ccc4[nH]c(C(=O)N/N=C/c5ccc(SC)cc5)cc4c3)cc(C)nc12", "target": "Nuclear receptor subfamily 4 group A member 2", "observed": "binding", "method": "ITC", "measurement": "Kd", "value": "2.8 µM"}
{"Compound": "Cc1cc(Oc2ncccc2CN2CCN(c3cccc(C)c3C)CC2)ccc1-c1c(C)c(=O)[nH]c(=O)n1C", "target": "ADRA1B", "observed": "ligand displacement", "method": "radioligand", "measurement": "Ki", "value": "4.42 µM"}
{"Compound": "COC(=O)c1cn(C)c2ccc(-c3cccnc3)cc12", "target": "Nuclear receptor subfamily 4 group A member 2", "observed": "binding", "method": "ITC", "measurement": "Kd", "value": "0.4 µM"}
{"Compound": "O=C(O)c1cc(-c2ccc(-n3cc(CCOP(=O)(O)O)nn3)cc2)c2ccc(-c3ccc(C(F)(F)F)cc3)cc2c1", "target": "P2RY14", "observed": "ligand displacement in cells", "method": "flow cytometry", "measurement": "Ki", "value": "0.779 µM"}
{"Compound": "CCN(CC)CCCC(C)Nc1ccnc2cc(Cl)ccc12 (stereo not drawn)", "target": "Nuclear receptor subfamily 4 group A member 2", "observed": "binding", "method": "ITC", "measurement": "Kd", "value": "6.8 µM"}
{"Compound": "Nc1ncnc2c1ncn2[C@@H]1O[C@H](COP(=O)(O)OP(=O)(O)OP(=O)(O)O)[C@@H](O)[C@H]1O", "target": "P2X purinoceptor 7 (P2RX7, Homo sapiens, UniProt Q99572)", "observed": "binding", "method": "SPR", "measurement": "Kd", "value": "224 µM"}
